# Assay outcomes (PubChem)
# An excerpt weighted towards active compounds, which were near 4.9% of everything screened.
# STAT1 activator: STAT1 signaling activators, primary screen, cell-based, HTS, luciferase reporter | activation (% of control), % at 5.5 µM | NIH 3T3 STAT1-luciferase reporter, IFN-gamma, luminescence; 100% = IFN-gamma alone, no compound | 2.6% of 200,000 active;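 active = activation above the screen-wide mean activation plus 3 SD, cut at about 130% in these data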
# STAT1 blocker: STAT1 signaling inhibitors, primary screen, cell-based, HTS, luciferase reporter; NIH 3T3 STAT1-luciferase reporter, IFN-gamma, luminescence; inhibition, % at 5.5 µM; 0.35% of 200,000 active; AID 920, 2007;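 active = inhibition above a set limit, the mean inhibition across all tested compounds plus 3 SD, cut at about 34% in these data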
# STAT3 activator: IL-6 driven STAT3 reporter potentiators, primary screen, U3A cells, luciferase, luminescence, MLSCN library; IL-6 STAT3-luciferase reporter; 100% = signal with IL-6 EC80 alone; 0.91% of 190,000 active; activation (% of control), % at 5.6 µM;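 active = activation above the screen-wide mean of compound activation plus 3 SD, cut at about 130% in these data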
#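 Test system: STAT3-luciferase reporter U3A cells; Detection: reporter luminescence signal; Times: 1 h compound pre-exposure, 6 h IL-6 stimulation, 37 °C; Benchmarks: IL-6-only high control; Also added: IL-6 stimulus at 33 ng/mL final.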
# STAT3 inh-1: IL-6 driven STAT3 reporter inhibitors, primary screen, U3A cells, luciferase, luminescence, MLSCN library; inhibition, % at 5.5 µM; IL-6 STAT3-luciferase reporter; host cell line lacks STAT1; AID 862, 2007; 0.89% of 190,000 active;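 active = inhibition above the mean inhibition across all screened compounds plus 3 SD, cut at about 44% in these data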
# FLuc inhib CS: firefly luciferase enzyme inhibitors, primary screen, artefact control for luciferase-based inhibitor screens, biochemical, luminescence, ATPLite | Luciferin 4-monooxygenase (Photinus pyralis), P08659 | 10 min | inhibition, % at 10 µM | 1.5% of 200,000 active;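 active = inhibition above about 50% when tested at 10 µM, limit read from the data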
# Target sequence (P08659 whole entry, looked up): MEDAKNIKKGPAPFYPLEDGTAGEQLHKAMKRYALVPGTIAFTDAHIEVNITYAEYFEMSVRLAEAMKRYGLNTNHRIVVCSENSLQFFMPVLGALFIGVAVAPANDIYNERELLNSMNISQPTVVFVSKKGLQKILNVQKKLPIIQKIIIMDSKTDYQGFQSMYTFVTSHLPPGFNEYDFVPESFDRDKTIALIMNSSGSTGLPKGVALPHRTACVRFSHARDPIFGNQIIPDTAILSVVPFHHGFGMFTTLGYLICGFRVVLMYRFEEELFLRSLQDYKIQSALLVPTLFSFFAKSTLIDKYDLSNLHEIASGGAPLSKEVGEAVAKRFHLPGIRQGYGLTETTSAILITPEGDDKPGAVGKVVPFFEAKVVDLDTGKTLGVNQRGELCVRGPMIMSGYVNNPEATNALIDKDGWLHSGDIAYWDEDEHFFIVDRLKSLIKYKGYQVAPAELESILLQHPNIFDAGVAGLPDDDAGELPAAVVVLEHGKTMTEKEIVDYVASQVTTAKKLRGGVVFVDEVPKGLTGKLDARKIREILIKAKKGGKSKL
# FLuc stim CS: FLuc activators, initial screening, artefact control for FLuc-dependent activation tests, biochemical, ATPlite luminescence; Luciferin 4-monooxygenase (Photinus pyralis), P08659; ATPlite luciferase biochemical, 10 min; 0 = ATP-free wells, 1 = DMSO control; activation factor at 10 µM; 200,000 tested, under 10 active; AID 1027, 2008;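 active = luciferase activation factor, scaled between plate controls, of at least 2 with compound at 10 µM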
#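 Material: Luciferase/luciferin reagent mix | Doses: Test compounds dosed from 2 mM stocks in 100% DMSO | Timing: 10 min incubation after luciferase reagent addition, room temperature | Measured by: Luminescence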
# STAT3 inh-2: STAT3 reporter inhibitors, retest of hits, confirmation, U3A cells, luciferase, luminescence. shares compounds with STAT3 inh-1. IL-6 STAT3 luciferase reporter; cell line lacks STAT1. inhibition, % at 5.7 µM. 45% of 1,200 active;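 active = inhibition above the hit cutoff computed for the primary STAT3 screen, cut at about 44% in these data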
# NFkB inh 2: NF-kB reporter inhibitors in human cells, confirmation, counter-screen for STAT3 inhibitor project, cell-based, HEK293T, luciferase, TNF-alpha stimulus. TNF-alpha induced. shares compounds with STAT3 inh-1. AID 1308, 2008. inhibition, % at 5.7 µM. 36% of 1,200 active;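 active = inhibition above the mean of solvent-only control wells plus 3 SD, cutoff set per campaign, cut at about 13% in these data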
# STAT1 inh 2: STAT1 reporter inhibitors, IFN-gamma induced, confirmation, counter-screen for STAT3 inhibitor project, cell-based, NIH 3T3, luciferase luminescence. shares compounds with STAT3 inh-1. NIH 3T3 STAT1-luciferase reporter. inhibition, % at 5.7 µM. 27% of 1,200 active. AID 1317, 2008;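 active = inhibition above the mean plus 3 SD of solvent-only control wells, limit set per screening run, cut at about 16% in these data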
# Numbers stand for hits; - = inactive; . = no result shown.
SMILES,STAT1 activator,STAT1 blocker,STAT3 activator,STAT3 inh-1,FLuc inhib CS,FLuc stim CS,STAT3 inh-2,NFkB inh 2,STAT1 inh 2
C#CCNC(=O)C(C)c1ncc(C(F)(F)F)cc1Cl (stereo not given),-,-,-,-,-,-,.,.,.
O=C(Nc1cccc(Cl)c1)c1ccc(OC(=S)N2CCOCC2)cc1,130.5,-,-,57.4,-,-,-,-,-
O=C(Nc1ccc(N2CCOCC2)nc1)c1ccc(C(F)(F)F)cc1,-,-,-,60.8,-,-,59.2,-,-
CCC(=O)Nc1ccc2c(c1)nc(CN1CCCCC1)n2C,-,-,-,-,-,-,.,.,.
CC(C)CC1CCCCC1OC(=O)C[N+]1(C)CCCCC1 (stereo not given),-,-,-,-,-,-,.,.,.
CC(=O)c1c(O)c2ccccc2n(C)c1=O,-,-,-,-,-,-,.,.,.
COC(=O)C/C=C/[C@@H](C)[C@@H](/C=N/OC[C@@H](C)[C@H](OCc1ccccc1)C(C)C)NS(=O)(=O)c1ccc(C)cc1,-,-,-,-,-,-,.,.,.
CCOC(=O)N/N=C(\C)c1ccc(-n2cnnn2)cc1,-,-,-,-,-,-,.,.,.
COC1=C(N)C(=O)c2nc(-c3nc(C(=O)O)c(C)c(-c4ccc(OC)c(OC)c4O)c3N)ccc2C1=O,-,-,-,105.5,-,-,103.2,97.4,85.3
Cc1sc2ncnc(NCc3cccs3)c2c1C,-,-,-,48,-,-,-,-,-
CCOc1ccc(-n2c(-c3ccc(Br)cc3)c[n+]3c2CCCCC3)cc1,-,-,-,60.0,-,-,-,-,23.2
COc1ccccc1Nc1nnc(SCC2CCCCO2)s1 (stereo not given),-,-,-,64,86,-,-,-,-
Cc1cc(N/C=C\c2nnnn2-c2ccccc2)no1,-,-,-,-,-,-,.,.,.
CC(C)OC(=O)CC(=O)CSc1nc2c(cc1C#N)CCCCC2,-,-,-,-,-,-,.,.,.
CCOC(=O)c1ccc(NC(=O)Nc2ncccc2C)cc1,-,-,-,-,-,-,.,.,.
CC(=O)c1cn(CC(=O)Nc2ccc(C)c(C)c2)c2ccccc12,-,-,-,67,-,-,53,19,18
O=C(O)c1cccc(-c2nnn(Cc3ccccc3Cl)n2)c1,-,44.0,-,69.9,-,-,61.2,37.4,40.0
CC(=O)c1cccc(NC(=O)C(Sc2ncnc3ccccc23)c2ccccc2)c1 (stereo not given),-,-,-,-,-,-,.,.,.
CC(C)(C)NC(=O)COC(=O)c1snc(C(=O)NC2CCCCC2)c1N,-,-,-,76,-,-,72,22,-
COc1cccc(N2C(=O)C(c3ccccc3)=C(c3nc4ccccc4s3)C2NC(C)=O)c1 (stereo not given),-,-,-,-,-,-,.,.,.
Cc1ccc(NC(=O)N2CCc3ccccc32)cc1C,-,-,-,61.9,85.8,-,-,-,-
CCN(CC)CCN(Cc1cc2ccc(C)c(C)c2[nH]c1=O)C(=S)NCc1ccco1,-,-,-,-,-,-,.,.,.
Cn1c(CNC(=O)c2ccc(F)cc2)nc2ccccc21,-,-,-,-,-,-,.,.,.
O=[N+]([O-])c1ccc(C2=Nc3cc(Cl)ccc3OC2)cc1,-,-,-,-,-,-,.,.,.
COCCNC(=O)NC(=O)CSc1nc(C)c(C)c(C)n1,-,-,-,-,-,-,.,.,.
SMILES,STAT1 activator,STAT1 blocker,STAT3 activator,STAT3 inh-1,FLuc inhib CS,FLuc stim CS,STAT3 inh-2,NFkB inh 2,STAT1 inh 2
COc1ccccc1NC(=O)Cc1noc(CSc2n[nH]c(N)n2)n1,-,-,-,-,-,-,.,.,.
Cc1nn2cc(-c3ccc(Cl)cc3)nc2s1,-,-,-,52,-,-,-,-,-
CCOC(=O)C1CCCN(C(=O)/C=C/c2ccc(Cl)cc2)C1 (stereo not given),-,-,-,-,-,-,.,.,.
CCCCCCCc1ccc(-c2ccc(O)cc2)nc1,-,-,-,54,-,-,62,-,-
Cc1ccc(C(=O)Nc2ccc3nccnc3c2)cc1,-,-,-,52,89,-,-,-,-
O=C1C2C3C=CC(C3)C2C(=O)N1c1ccc(Cc2ccncc2)cc1 (stereo not given),-,-,-,-,-,-,.,.,.
N/C(=N\OC(=O)c1cccc(Cl)c1)c1ccccn1,-,-,-,74,91,-,-,-,-
CC1CCC(C(C)C)C(OC(=O)CSc2nccc(=O)[nH]2)C1 (stereo not given),-,-,-,-,-,-,.,.,.
O=C1CN(C(=O)Cn2ncc(Cl)c(Cl)c2=O)c2ccccc2N1,-,-,-,-,-,-,.,.,.
O=C(Nc1ccccn1)c1ccc2c(c1)OCCO2,-,-,-,51,74,-,-,-,-
CN(CCC#N)c1ccc(/C=C(\C#N)c2ccccn2)cc1,141,-,-,49,88,-,-,-,-
O=C(Nc1ccc(Cl)c(Cl)c1)Nc1ccccc1C(=O)O,140,-,-,53,67,-,-,-,-
Cc1cc(C)nc(NC(=O)c2ccc(C)c([N+](=O)[O-])c2)n1,-,-,-,-,-,-,.,.,.
CC(=O)c1ccc(N=Nc2ccc(C)cc2)cc1,-,-,-,82,52,-,44,-,-
CC1CCN(S(=O)(=O)c2ccc3c(c2)oc(=O)n3CC(=O)NCc2ccc3c(c2)OCO3)CC1,-,-,-,43.5,-,-,-,-,16.7
Cn1c(N=NC(=O)c2ccccc2)c(O)c2ccccc21,142.9,-,-,46.4,86.3,-,-,-,-
Fc1ccccc1/C=C/c1ccc2ccccc2n1,-,-,-,72.5,87.3,-,-,30.5,-
CCCc1cc(=O)[nH]c(SCC(=O)Nc2cc(C)on2)n1,-,-,-,-,-,-,.,.,.
Cc1ccc(C(=O)CSc2cnc3ccccc3n2)cc1C,-,-,-,54,-,-,-,-,-
